Source: PubChem
APJ agonist – activates the human apelin receptor APJ; P35414; CHO-K1 APJ PathHunter beta-arrestin, luminescence; 0% DMSO wells, 100% apelin; activation, % at 20 µM; 330,000 compounds, 0.11% hits;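 active means activation more than six SD over the plate average, tested at 20 µM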;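 further: 0% = DMSO alone and 100% = apelin-13 at 10 nM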
Target sequence (P35414 whole entry, looked up): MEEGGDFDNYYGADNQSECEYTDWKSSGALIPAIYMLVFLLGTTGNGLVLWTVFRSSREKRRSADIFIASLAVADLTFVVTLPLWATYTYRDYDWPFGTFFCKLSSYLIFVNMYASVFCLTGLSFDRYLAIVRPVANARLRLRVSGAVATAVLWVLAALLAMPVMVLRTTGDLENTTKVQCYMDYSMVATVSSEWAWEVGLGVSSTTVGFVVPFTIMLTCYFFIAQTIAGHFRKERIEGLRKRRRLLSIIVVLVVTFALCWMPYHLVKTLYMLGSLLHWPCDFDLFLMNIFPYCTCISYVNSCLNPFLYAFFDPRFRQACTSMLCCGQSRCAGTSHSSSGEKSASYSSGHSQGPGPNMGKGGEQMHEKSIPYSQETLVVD
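Assay system: engineered CHO-K1 APJ arrestin reporter cells; Amount: 1000 CHO-K1 reporter cells seeded per well; Dosing: one dose, 20 µM compound, 1% DMSO; Times: compound stimulation 90 min at 25 °C, detection 60 min; Measured by: luminescent beta-gal fragment complementation, chemiluminescent substrate; Read-out: APJ–arrestin association signal; Controls: DMSO vs Apelin-13 10 nM.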
CCR6 antag – blocks CCL20-driven beta-arrestin recruitment at human CCR6; AID 493098; inhibition, % at 20 µM; 340,000 compounds, 0.49% hits; P51684; CHO-K1 CCR6 PathHunter beta-arrestin, luminescence, CCL20-stimulated;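 active means compounds whose inhibition of the agonist-driven luminescence signal at 20 µM reaches about 50%, limit read from the data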;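 further: cells stimulated with CCL20 at 14 nM final; plate controls were DMSO with CCL20 for no effect and DMSO without agonist for full effect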
CXCR6 block – inhibitors of human CXCR6 receptor; O00574; CHO-K1 PathHunter CXCR6 beta-arrestin, luminescence; inhibition, % at 20 µM; 360,000 compounds, 0.36% hits; AID 602244; in the data active means inhibition above about 34%, passing the limit was not always enough;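 further: antagonist mode with CXCL16 agonist at 10 nM final; 0% = 10 nM CXCL16 with DMSO and 100% = unstimulated wells without agonist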
APJ antagonist – antagonists of human APJ apelin receptor. inhibition, % at 20 µM. CHO-K1 APJ beta-arrestin complementation, luminescence. 330,000 compounds, 0.32% hits;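 active means inhibition above about 40% at 20 µM, limit read from the data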;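 further: cells challenged with 10 nM apelin-13 agonist together with compound; plate controls were apelin-13 plus DMSO wells for no effect and DMSO wells lacking apelin-13 for full effect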
EBI2 block – blocks human EBI2 receptor beta-arrestin signaling | P32249 | EBI2 beta-arrestin recruitment, luminescence, 7a,25-OHC stimulated | inhibition, % at 5 µM | 360,000 compounds, 0.81% hits | AID 651636; in the data active means inhibition above about 38%;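 further: enzyme fragment complementation signal reports receptor beta-arrestin coupling in cells; 0% = agonist plus DMSO wells and 100% = wells without agonist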
EBI2 antag conf – EBI2 (human) antagonism, single concentration confirmation | shares compounds with EBI2 block | EBI2 beta-arrestin luminescence, 7a,25-OHC antagonism | inhibition, % at 5 µM | 2,400 compounds, 29% hits;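 active means inhibition of at least 50%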
EBI2 ag – activates EBI2, counter-screen for EBI2 antagonists; shares compounds with EBI2 block; EBI2-expressing cells, agonist mode, luminescence, 60 min; 0% vehicle, 100% 7α,25-dihydroxycholesterol control; activation, % at 5 µM; 2,400 tested, under 10 active;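 active means activation of at least 50%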
bGal cs – inhibits E. coli beta-galactosidase, counter-screen for EBI2 antagonists; inhibition, % at 5 µM; shares compounds with EBI2 block; 2,400 compounds, 1% hits; purified beta-galactosidase, luminescent Galacton Star, 15 min;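 active means replicate-average signal at least 3 plate SD below neutral wells, shown as high inhibition, flagging enzyme-inhibiting false positives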;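 further: 0% = DMSO wells with enzyme and 100% = wells lacking enzyme; higher means stronger loss of beta-gal luminescence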
The depositor's hits bear a star; . = no result given. Hits are enriched below; roughly 1.5% of the tested compounds scored in any of these assays.

SMILES	APJ agonist	CCR6 antag	CXCR6 block	APJ antagonist	EBI2 block	EBI2 antag conf	EBI2 ag	bGal cs
O=C(/C=C/c1ccc(Br)cc1)NC(=S)N1CCOCC1	-0.5	-1.9	-3.3	-6.8	64.2*	48.3	0.3	-0.1
Cc1cc(Cl)ccc1OCC(=O)N1CCCCC1	-8.6	0.4	0.8	12.7	8.0	.	.	.
O=C(COC(=O)/C=C/c1ccc(Cl)cc1)NCCN1C(=O)CSC1=O	-2.5	16.5	-0.2	2.8	45.9*	46.4	3.5	5.8
O=C(CCc1c[nH]c2ccccc12)NCCc1ccc(Cl)cc1	-2.4	16.3	-16.5	-9.4	49.2*	29.4	0.0	7.0
COc1ccc(C(=O)N2CCC(C(=O)c3ccc(F)cc3)CC2)cc1	-5.6	-0.6	2.4	16.6	58.7*	29.5	-0.4	-8.3
CCC(CC)C(C(=O)NCc1ccccc1)N(C)Cc1ccc(Cl)c(Cl)c1 (stereo unspecified)	.	.	.	.	36.4	.	.	.
Cc1ccc(CNS(=O)(=O)c2ccc(Cl)s2)cc1	.	.	-7.9	.	-13.3	.	.	.
CC1(C(=O)NS(=O)(=O)c2cccc(OC(F)F)c2)CCN1C(=O)CC(c1ccccc1)c1ccccc1 (stereo unspecified)	.	.	9.4	.	-0.9	.	.	.
O=C1C=C(c2ccc(OC(F)(F)F)cc2)C[C@@H](c2ccc(F)cc2)C1	-3.3	11.9	3.2	7.1	52.1*	38.0	-0.1	-7.7
CC(=O)NC(c1cccc([N+](=O)[O-])c1)c1c(OC(C)=O)ccc2ccccc12 (stereo unspecified)	-4.7	13.7	21.1	5.4	-4.1	.	.	.
O=C(c1cc2cc(F)ccc2[nH]1)N1CCN(C(=O)c2ccco2)CC1	2.4	-14.6	-8.5	-65.4	67.3*	36.5	-0.5	3.5
CC(=O)N(CCc1ccccc1)c1ccc2c(c1)C1CC2CCN1C(=O)OCc1ccccc1 (stereo unspecified)	.	.	7.8	.	26.0	.	.	.
Cc1cc(Cl)c2oc(C(=O)N3CCN(c4cnccn4)CC3)c(C)c2c1	.	.	1.3	.	53.6*	32.8	-1.1	-8.1
CCNc1c(N)c(=O)oc2ccccc12	-3.8	15.9	-8.6	18.6	3.1	.	.	.
CCOC(=O)c1c(NC(=O)C2=C(C)NC(=S)NC2c2ccc(C)cc2)sc(C)c1C (stereo unspecified)	-2.5	12.3	9.9	8.7	92.3*	48.3	-1.8	-12.6
O=C(CN1C(=O)c2ccccc2C1=O)NCC(=O)OCC(=O)c1ccc(Br)cc1	-5.0	0.0	2.9	28.4	-2.5	.	.	.
S=C(NCCCCN(Cc1ccc(Cl)cc1)c1ccc(Br)cn1)NCCCc1cnc[nH]1	.	.	8.9	.	-5.6	.	.	.
CCOc1ccc(NC(=S)Nc2ccc(Br)cc2Cl)cc1	-3.0	14.4	10.0	-4.9	67.8*	43.0	1.6	-2.5
CCN1C(=O)C(F)(CC)C(=O)c2ccccc21 (stereo unspecified)	1.5	-12.3	-3.6	7.8	-5.6	.	.	.
CCc1nc2ccc(C(=O)Nc3cc(-c4ccccc4)ccc3OC)cn2c1N(C)C(=O)c1cccc(OC)c1	.	.	11.0	.	42.9*	15.8	-0.7	-14.1
CCc1nc2ccc(C(=O)NCc3ccc4c(c3)OCO4)cn2c1N(CC)Cc1cccc(Br)c1	.	.	13.2	.	15.1	.	.	.
Cc1ccccc1CN1CCN(C2CCC2)CC1CCO (stereo unspecified)	-0.5	-4.3	4.6	18.1	-8.7	.	.	.
CC(C)C[C@@H](CN1CCC[C@@H]1CN1C(=S)NC[C@@H]1Cc1ccc(O)cc1)N1C[C@H](Cc2ccc(O)cc2)N(CC2CCCCC2)C1=S	.	.	1.1	.	88.8*	41.8	-1.0	-11.2
COc1cc2nc(SCc3ccc(Cl)cc3Cl)n(Cc3cccs3)c(=N)c2cc1OC	-2.7	3.7	-4.6	7.3	42.7*	29.6	0.8	1.4
COc1ccc(OC)c(S(=O)(=O)Nc2ccc3c(c2)OCCO3)c1	.	.	-4.6	.	-0.1	.	.	.
COc1ccc(C2=CC(=O)CC(c3ccc(F)cc3)C2)cc1 (stereo unspecified)	-7.4	13.7	4.1	-1.2	39.5	.	.	.
